CSN inh – inhibitors of CSN-mediated cullin deneddylation, primary screen, biochemical, fluorescence polarization, uHTS; COP9 signalosome complex subunit 5 (Homo sapiens), Q92905; Purified CSN, SCF-Nedd8-OG deneddylation; inhibition, % at 12.5 µM; 360,000 tested, 0.38% active;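 active means pattern-corrected inhibition above about 35%, with an unprinted fluorescence ratio check between 0.5 and 1.5, limit read from the data, passing the limit was not always enough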;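 further: 0% = enzyme with substrate and 100% = substrate without enzyme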
Target sequence (Q92905 whole entry, looked up, one chain of several): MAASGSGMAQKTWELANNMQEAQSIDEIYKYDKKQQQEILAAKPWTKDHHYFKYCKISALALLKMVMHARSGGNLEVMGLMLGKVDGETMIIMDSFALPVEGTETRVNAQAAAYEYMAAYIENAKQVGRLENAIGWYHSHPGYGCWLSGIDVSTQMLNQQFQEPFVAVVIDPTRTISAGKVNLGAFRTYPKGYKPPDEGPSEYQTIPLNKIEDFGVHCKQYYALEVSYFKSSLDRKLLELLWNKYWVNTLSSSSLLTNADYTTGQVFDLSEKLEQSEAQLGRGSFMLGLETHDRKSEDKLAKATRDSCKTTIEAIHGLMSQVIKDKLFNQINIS
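Test system: Human Csn5 produced in HEK293T cells | Compound: 12.5 µM single point | Times: 90 min, room temperature | Signal: Fluorescence polarization readout | Read-out basis: % inhibition of substrate cleavage by Csn5 | Controls: no-enzyme wells high, enzyme-with-substrate wells low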
SUMO1 PPI mod – modulators of SUMO1 protein-protein interactions, primary screen, biochemical, uHTS; Small ubiquitin-related modifier 1 (Homo sapiens), P63165; SUMO1 binding to a labelled peptide, TR-FRET, 1 h; inhibition, % at 20 µM; 360,000 tested, 0.33% active; AID 602429, 2012; in the data active means inhibition above about 37%
Target sequence (P63165 whole entry, looked up): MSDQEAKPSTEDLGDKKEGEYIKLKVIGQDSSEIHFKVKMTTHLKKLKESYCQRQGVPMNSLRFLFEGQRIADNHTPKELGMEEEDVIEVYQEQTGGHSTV
MT1-MMP act inh – blockers of MT1-MMP proenzyme processing, primary screen, HT1080 RFP-PRO-GFP cells, GFP/RFP fluorescence; AID 651647, 2012; GFP/RFP ratio change, % at 20 µM; GFP/RFP ratio fluorescence, overnight; percent of plate control window, DMSO zero; 360,000 tested, 0.061% active;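 active means GFP/RFP ratio change of at least 30% with cell ATP level not reduced by more than half and red fluorescence within 50% of control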
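Assay system – RFP-PRO-GFP reporter HT1080 cells · Compound dosing – single dose of 20 µM compound, 1% DMSO final · Incubation – overnight compound exposure at 37 °C · Measure – GFP/RFP fluorescence ratio · Benchmarks – DMSO wells and RFP-L50D-GFP cells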
SKN-1 block – suppressors of acrylamide-induced Pgst-4::GFP reporter in worms, primary screen, SKN-1 inhibitor project, whole organism, uHTS, GFP/RFP fluorescence ratio, strain VP596; C. elegans VP596 Pgst-4::GFP/RFP ratio, 24 h; inhibition, % at 21.8 µM; 360,000 tested, 0.49% active;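 active means interference check ratio from 0.5 to 1.5 plus GFP to RFP signal ratio inhibition reaching or exceeding a fixed threshold, cut at about 30% in these data, passing the limit was not always enough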
DNMT1 inh – human DNMT1 methyltransferase inhibitors, primary screen, biochemical, molecular beacon, fluorescence, HinP1I cleavage, uHTS; DNA (cytosine-5)-methyltransferase 1 (Homo sapiens), P26358; inhibition (reported as % activation of signal), % at 10 µM; 360,000 tested, 0.83% active; in the data active means inhibition above about 50%
Rpn11 inh – Rpn11 (PSMD14) deubiquitinase inhibitors, primary screen, biochemical, fluorescence polarization, uHTS; human 26S proteasome, Ub4-pepOG fluorescence polarization; 20S core pre-blocked with epoxomicin; inhibition, % at 20 µM; 360,000 tested, 0.59% active; AID 588493, 2011;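 active means inhibition at 20 µM, scaled to each plate's controls, above about 33%, limit read from the data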
Rpn11 inh conf – Rpn11 (PSMD14) deubiquitinase inhibitors, confirmation, biochemical, fluorescence polarization, single concentration. 1,900 tested, 29% active. AID 602318, 2012. inhibition, % at 20 µM. purified human 26S proteasome, Ub4-pepOG fluorescence polarization; proteasome pretreated with epoxomicin. shares compounds with Rpn11 inh
MMP-2 counter – MMP-2 enzyme inhibition, confirmation, counter-screen for RPN11 inhibitor project, biochemical, fluorescence, single concentration | shares compounds with Rpn11 inh | recombinant MMP-2, FRET peptide cleavage fluorescence | inhibition, % at 20 µM | AID 602330, 2012 | 1,900 tested, 4% active;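 further: human MMP-2 activated beforehand with APMA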
Thrombin FP – bovine thrombin protease inhibition, confirmation, counter-screen for Rpn11 inhibitor project, biochemical, fluorescence polarization, single concentration. bovine thrombin cleavage of Ub4-pepOG. shares compounds with Rpn11 inh. AID 602333, 2012. inhibition, % at 20 µM. 1,900 tested, 13% active;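 active means mean inhibition at least 40% at 20 µM, or signal 3 deviations below plate average, so some actives read negative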;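 further: plate controls were thrombin with DMSO for no effect and buffer wells lacking thrombin for full effect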
The depositor's hits bear a star; nt = not tested or not shown. Hits are enriched below; roughly 2.3% of the tested compounds scored in any of these assays. Unless noted, no stated cut-off is given here; in the data, active means inhibition above about 40%; inactive means the rest.

SMILES | CSN inh | SUMO1 PPI mod | MT1-MMP act inh | SKN-1 block | DNMT1 inh | Rpn11 inh | Rpn11 inh conf | MMP-2 counter | Thrombin FP
O=C(CN1C(=O)CCC1=O)Nc1ccc2c3c(cccc13)CC2 | 0 | -9 | 13 | -16 | 3 | 102* | 7 | -12 | 1
CCOC1=C2CN(S(=O)(=O)c3ccc(C)cc3)[C@H](c3ccccc3)C[C@@H]2N(S(C)(=O)=O)[C@H](c2ccccc2)C1 | 5 | 1 | 1 | 10 | -4 | 48* | 28 | -11 | 19
COc1cccc(-n2c(-c3ccco3)nc3nc4ccccc4nc32)c1 | 19 | -6 | -9 | 16 | 32 | 20 | nt | nt | nt
COC(=O)c1nc(-c2ccc(C)cc2)[nH]c1C(C)(C)C | 0 | 8 | -1 | -10 | 6 | -17 | nt | nt | nt
CCOC(=O)c1nnc2cc(-c3ccccc3)nn2c1C | 0 | -23 | -2 | 20 | -4 | 46* | 0 | -51 | -1
COc1ccc(CN2C(=O)C(CC(=O)NCCCCc3ccccc3)CC(C(=O)N(C)C)=C2C)cc1 (stereo not drawn) | -1 | -3 | 3 | -2 | 6 | -4 | nt | nt | nt
CC1=C(C(=O)N(C(C)C)C(C)C)CC(CC(=O)NC(c2ccccc2)c2ccccc2)C(=O)N1CCC1=CCCCC1 (stereo not drawn) | 3 | 6 | -22 | -10 | -5 | 14 | nt | nt | nt
Cc1ccc(NS(=O)(=O)c2cc([N+](=O)[O-])ccc2N/N=C/c2sc(N3CCOCC3)nc2-c2ccccc2)c(C)c1 | 14 | -13 | -110 | 0 | 18 | 44* | 39 | -5 | 9
CN1C=CC(=CC=C2C=CC(=O)C=C2)C=C1 | 34 | -28 | -27 | 22 | -4 | 82* | 43* | -13 | 31
COc1ccc(C(=O)NCCNc2nc3cc(C)cc(C)c3cc2C#N)nc1 | 2 | -46 | 5 | 14 | nt | nt | nt | nt | nt
NS(=O)(=O)c1ccc(N/C=C\C(=O)c2ccc(F)cc2)cc1 | -1 | -28 | 2 | 0 | 2 | -6 | nt | nt | nt
Cc1ccc(S(=O)(=O)/N=C2\C=C(NS(=O)(=O)c3ccccc3)C(=O)c3ccccc32)cc1 | 4 | 10 | 13 | 9 | 4 | 6 | nt | nt | nt
COc1cc(/C=C2\SC(N)=NC2=O)cc(Cl)c1O | 27 | -35 | -109 | -8 | -1 | 114* | 76* | -24 | 57*
COC(=O)C1(C(=O)OC)C[C@H](c2ccc(OC)cc2)N(Cc2ccccc2OC)[C@@H]1c1ccc(OC)cc1 | 0 | -6 | 5 | -2 | nt | nt | nt | nt | nt
O=c1c2ccccc2c(C=NCc2ccccn2)c(O)n1-c1ccccc1 | 9 | -24 | -6 | 1 | -6 | 49* | 35 | -38 | 6
O=C(NNC1=Nc2cccc3cccc1c23)c1ccccc1Br | -1 | -3 | -11 | 9 | -2 | 53* | 1 | -21 | 4
CCOC(=O)c1sc(NC(=O)CSc2nc3cccnc3n2C)nc1C | 6 | 18 | 3 | 11 | 1 | 1 | nt | nt | nt
O=C(NN1C(=O)/C(=C/C=C/c2ccccc2)SC1=S)c1ccncc1 | 20 | 53* | -35 | 14 | 1 | 71* | -3 | 2 | 19
Cc1cccc(NC(=O)Cn2nnc(-c3ccc(CN4CCCC4)cc3)n2)c1C | 6 | 17 | -5 | -6 | 1 | -8 | nt | nt | nt
CC(C)(C)n1nnnc1C(c1cc2ccccc2o1)N1CCOCC1 (stereo not drawn) | -4 | -2 | -3 | 9 | nt | nt | nt | nt | nt
CN(C)C(=O)c1cc2c(c(-c3cccc(-c4ccccc4F)c3)n1)[C@@H](CCO)N(S(C)(=O)=O)C2 | -1 | 3 | 3 | 5 | nt | nt | nt | nt | nt
Cc1ccc2nc(C)cc(Nc3ccc([N+](=O)[O-])cc3)c2c1 | 4 | -14 | 0 | -4 | 23 | 45* | 34 | -10 | -5
COC(=O)c1ccc(Nc2nc(-c3ccncc3)nc3ccccc23)cc1 | 3 | 38 | -1 | -1 | 8 | 112* | 33 | -30 | 5
CC(=O)NC(Cc1ccccc1)C(=O)NC1CCN(C(=O)NCc2ccccc2)CC1 (stereo not drawn) | 5 | -2 | -2 | -6 | 0 | -6 | nt | nt | nt
O=C(c1ccc(Cl)c(Cl)c1)N1CCC(=O)N([C@H](COCc2ccc(Cl)cc2)Cc2ccccc2)CC1 | 1 | 2 | 2 | -15 | nt | nt | nt | nt | nt
SMILES | CSN inh | SUMO1 PPI mod | MT1-MMP act inh | SKN-1 block | DNMT1 inh | Rpn11 inh | Rpn11 inh conf | MMP-2 counter | Thrombin FP
O=C(CCCN1C(=O)/C(=C/c2ccc3c(c2)OCO3)SC1=S)Nc1ccc(C(=O)O)cc1 | 11 | -22 | 1 | -9 | 0 | 56* | 52* | 6 | 21
CN1CCN(C(=O)/C(=C/c2ccc(N(C)C)cc2)NC(=O)c2ccccc2)CC1 | 24 | -2 | -1 | -5 | -2 | 49* | 17 | -7 | 5
Cc1cc(N2CCCC2)ccc1/C=C1/C(=O)N(C)C(=S)N1C | 18 | -16 | -113 | 53 | 1 | 43* | 30 | -9 | 28
CC(=O)c1cccc(-c2ccc3c(=O)[nH]c(Nc4ccccc4)cc3c2)c1 | 55* | 34 | -58 | 6 | 105* | 85* | 39 | -17 | -8
COc1ccc(CN2C[C@@H](CO)O[C@@H](n3cnc4c(NCCN(C)C)ncnc43)C2)cc1 | -2 | -11 | -1 | 7 | 2 | -6 | nt | nt | nt
Cc1cc(C)nc(NC(=O)NC(=O)c2ccccc2)n1 | -3 | 6 | 0 | 21 | 6 | 4 | nt | nt | nt
CCOc1cccc2sc(NC(=O)c3ccc(Br)s3)nc12 | 7 | 1 | -8 | 9 | 1 | 54* | -1 | 8 | -4
